From ChEMBL document CHEMBL3994573, “Cytotoxic Lanostanoids from Poria cocos” (J Nat Prod, 2016)

How the values were obtained:
Assay type in all cases: functional, cell-based
MOLT-4 = test: Antiproliferative activity against human MOLT4 cells after 72 hrs by MTT assay; settings: MOLT-4, 72 h
How it was run: (§1)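 Leukemia cells (ATCC) grown in RPMI-1640 with 10% FCS, 2 mM glutamine, penicillin/streptomycin at 37 °C, 5% CO2. Seeded at 4 × 10^4 per well. Exposed 72 h to 1.25, 2.5, 5, 10 and 20 μg/mL (DMSO under 0.02%). MTT formazan dissolved in DMSO, read as OD570 − OD620. IC50 = concentration giving half the control absorbance. n = 4 wells per experiment, four separate experiments, ± SD.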

CCRF-CEM = test: Antiproliferative activity against human CCRF-CEM cells after 72 hrs by MTT assay; how it was run: as §1
HL-60 = test: Antiproliferative activity against human HL60 cells after 72 hrs by MTT assay; settings: HL-60, 72 h; how it was run: as §1
K562 = test: Antiproliferative activity against human K562 cells after 72 hrs by MTT assay; settings: K562, 72 h; how it was run: as §1

| Compound | IC50 (MOLT-4) [µM] | IC50 (CCRF-CEM) [µM] | IC50 (HL-60) [µM] | IC50 (K562) [µM] |
| --- | --- | --- | --- | --- |
| C=C(CC[C@@H](C(=O)O)[C@H]1[C@H](O)C[C@@]2(C)[C@]34C=C[C@@]5(OO3)C(C)(C)[C@@H](O)CC[C@]5(C)C4=CC[C@]12C)C(C)C | > 40 | > 40 | > 40 | > 40 |
| C=C(CC[C@@H](C(=O)O)[C@H]1[C@H](O)C[C@@]2(C)C3=CCC4[C@](C)(CC[C@H](O)[C@]4(C)CO)C3=CC[C@]12C)C(C)C (stereo partly specified) | > 40 | > 40 | > 40 | > 40 |
| C=C(CC[C@@H](C(=O)O)[C@H]1[C@H](O)C[C@@]2(C)[C@]34C=C[C@@]5(OO3)C(C)(C)[C@@H](OC(=O)CO)CC[C@]5(C)C4=CC[C@]12C)C(C)C | > 40 | > 40 | > 40 | > 40 |
| C=C(C)C(=O)CC[C@@H](C(=O)O)[C@H]1[C@H](O)C[C@@]2(C)C3=C(CC[C@]12C)[C@@]1(C)CC[C@H](O)C(C)(C)[C@@H]1CC3 | > 40 | > 40 | > 40 | > 40 |
| CC(C)=CCC[C@@H](C(=O)O)[C@H]1[C@H](O)C[C@@]2(C)C3=C(CC[C@]12C)[C@@]1(C)CC[C@H](O)C(C)(C)[C@@H]1CC3 | > 40 | > 40 | > 40 | > 40 |
| C=C(CC[C@@H](C(=O)O)[C@H]1[C@H](O)C[C@@]2(C)C3=C(CC[C@]12C)[C@@]1(C)CC[C@@H](O)C(C)(C)[C@@H]1CC3=O)C(C)C | > 40 | > 40 | > 40 | > 40 |
| CC(C)C(=O)CC[C@@H](C(=O)O)[C@H]1[C@H](O)C[C@@]2(C)C3=CC[C@H]4C(C)(C)[C@@H](O)CC[C@]4(C)C3=CC[C@]12C | > 40 | > 40 | > 40 | > 40 |
| C=C(CC[C@@H](C(=O)O)[C@H]1[C@H](O)C[C@@]2(C)C3=CC=C4C(C)(C)C(=O)CC[C@]4(C)C3=CC[C@]12C)C(C)C | > 40 | > 40 | > 40 | > 40 |
| CC(C)C(=O)CC[C@@H](C(=O)O)[C@H]1[C@H](O)C[C@@]2(C)C3=CC[C@H]4C(C)(C)[C@H](O)CC[C@]4(C)C3=CC[C@]12C | > 40 | > 40 | > 40 | > 40 |
| CC(C)=CCC[C@@H](C(=O)O)[C@H]1[C@H](O)C[C@@]2(C)C3=CC[C@H]4C(C)(C)[C@@H](O)CC[C@]4(C)C3=CC[C@]12C | > 40 | > 40 | > 40 | > 40 |
| C=C(CC[C@@H](C(=O)O)[C@H]1[C@H](O)C[C@@]2(C)C3=CC[C@H]4C(C)(C)[C@@H](OC(C)=O)CC[C@]4(C)C3=CC[C@]12C)C(C)C | 13.8 | 2.7 | 7.3 | 18.6 |
| C=C(CC[C@@H](C(=O)O)[C@H]1[C@H](O)C[C@@]2(C)C3=C(CC[C@]12C)[C@@]1(C)CC[C@H](O)C(C)(C)[C@@H]1CC3=O)C(C)C | > 40 | > 40 | > 40 | > 40 |
| C=C(CC[C@@H](C(=O)O)[C@H]1[C@H](O)C[C@@]2(C)C3=CC[C@H]4C(C)(C)[C@H](O)CC[C@]4(C)C3=CC[C@]12C)C(C)C | > 40 | > 40 | > 40 | > 40 |
| C=C(CC[C@@H](C(=O)O)[C@H]1CC[C@@]2(C)C3=CC[C@H]4C(C)(C)[C@@H](O)CC[C@]4(C)C3=CC[C@]12C)C(C)C [DEHYDROEBURICOIC ACID] | 14.3 | 6.3 | 6 | 25.6 |
| CC(C)=CCC[C@@H](C(=O)O)[C@H]1CC[C@@]2(C)C3=CC[C@H]4C(C)(C)[C@@H](O)CC[C@]4(C)C3=CC[C@]12C [DEHYDROTRAMETENOLIC ACID] | 16.2 | 13.1 | 20 | 14.8 |
| C=C(CC[C@@H](C(=O)O)[C@H]1[C@H](O)C[C@@]2(C)C3=CC[C@H]4C(C)(C)[C@@H](O)CC[C@]4(C)C3=CC[C@]12C)C(C)C [DEHYDROTUMULOSIC ACID] | > 40 | > 40 | > 40 | > 40 |
| COc1cccc2c1C(=O)c1c(O)c3c(c(O)c1C2=O)C[C@@](O)(C(=O)CO)C[C@@H]3O[C@H]1C[C@H](N)[C@H](O)[C@H](C)O1 [DOXORUBICIN] | 0.01 | 0.01 | 0.01 | 0.5 |
| C=C(CC[C@@H](C(=O)O)[C@H]1[C@H](O)C[C@@]2(C)C3=CC[C@H]4C(C)(C)C(=O)CC[C@]4(C)C3=CC[C@]12C)C(C)C [POLYPORENIC ACID B] | 27.6 | 25.5 | 31.8 | 26.3 |
| C=C(CC[C@@H](C(=O)O)[C@H]1[C@H](O)C[C@@]2(C)C3=CC[C@@H](C(=C)C)[C@](C)(CCC(=O)O)C3=CC[C@]12C)C(C)C [PORICOIC ACID A] | > 40 | > 40 | > 40 | > 40 |
